These results are taken from ChEMBL document CHEMBL3526081 (Drug Metab Dispos, 2011).

In data set [1] the test system is Liver microsome. Put plainly: Drug metabolism in beagle dog liver microsomes assessed as 5beta-hydroxylcinobufagin formation at 100 uM at 37 degC after 30 mins by UFLC-ESI-MS analysis in presence of NADPH-generating system. Type of data set: ADME, Canis lupus familiaris. The note with it: 0.5 h. The gist of the method:
(§1)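 Liver microsomes (0.3 mg protein/ml) incubated with 100 µM substrate at 37°C for 30 min, in 100 mM potassium phosphate pH 7.4 with NADPH-generating system (1 mM NADP+, 10 mM glucose 6-phosphate, 1 unit/ml G6PDH, 4 mM MgCl2). Acetonitrile ≤1% final. Stopped with ice-cold acetonitrile and centrifuged. Metabolites identified by UFLC-ESI-MS and quantified by UFLC-DAD at 294 nm against authentic standard curves.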
(Microsomes from liver hold many membrane-bound enzymes, among them those of drug oxidation.)

Data set [2] has as its system Liver. Put plainly: Ratio of Vmax/Km in Swiss-Hauschka (ICR) mouse liver microsomes assessed as 1alpha-hydroxylcinobufagin formation at 100 uM […] by UFLC-ESI-MS analysis. The note with it: 0.5 h. Format: ADME.
Data set [3] relates to Liver microsome. Put plainly: Drug metabolism in beagle dog liver microsomes assessed as 1alpha-hydroxylcinobufagin formation at 100 uM at 37 degC after 30 mins by UFLC-ESI-MS analysis in presence of 10 uM sulfaphenazole CYP2C9 inhibitor. Format: ADME, Canis lupus familiaris. The settings on record: 0.5 h. The gist of the method: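 Chemical inhibition: selective P450 inhibitors (furafylline, sulfaphenazole, ketoconazole) added to liver microsome incubations in 100 mM potassium phosphate pH 7.4 with NADPH-generating system at 37°C. Hydroxylated metabolite formation quantified by UFLC at 294 nm against standards. Mean ± S.D. of three experiments in duplicate.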

Data set [4] in a line: Drug metabolism in cynomolgus monkey liver microsomes assessed as 5beta-hydroxylcinobufaginn formation per mg of protein at 100 uM […] by UFLC-ESI-MS analysis. Type of data set: ADME, Macaca fascicularis. The note with it: 0.5 h.
Data set [5] is described as follows: Drug metabolism in Swiss-Hauschka (ICR) mouse liver microsomes assessed as 5beta-hydroxylcinobufaginn formation per mg of protein at 100 uM at 37 degC after 30 mins by UFLC-ESI-MS analysis. Type of data set: ADME. The settings on record: 0.5 h. The method in brief:
as §1

Data set [6] can be described thus: Drug metabolism in Swiss-Hauschka (ICR) mouse liver microsomes assessed as 5beta-hydroxylcinobufaginn formation at 100 uM at 37 degC after 30 mins by UFLC-ESI-MS analysis. Type of data set: ADME. The settings on record: 0.5 h, read-out: Km(app). The gist of the method:
as §1

The nature of data set [7]: Drug metabolism in Swiss-Hauschka (ICR) mouse liver microsomes assessed as 1alpha-hydroxylcinobufagin formation at 100 uM at 37 degC after 30 mins by UFLC-ESI-MS analysis in presence of NADPH-generating system. Type of data set: ADME. The note with it: 0.5 h. The method in brief:
as §1

Data set [8] has as its system Liver microsome. Put plainly: Ratio of Vmax/Km in human liver microsomes assessed as 1alpha-hydroxylcinobufagin formation at 100 uM […] by UFLC-ESI-MS analysis. Type of data set: ADME. The note with it: 0.5 h.
Data set [9] has as its system Liver. Put plainly: Ratio of Vmax/Km in Swiss-Hauschka (ICR) mouse liver microsomes assessed as 5beta-hydroxylcinobufaginn formation at 100 uM […] by UFLC-ESI-MS analysis. Format: ADME. The note with it: 0.5 h.
For data set [10], the system named is Liver microsome. Put plainly: Drug metabolism in human liver microsomes assessed as 1alpha-hydroxylcinobufagin formation at 100 uM at 37 degC after 30 mins […] in presence of 2 uM montelukast CYP2C8 inhibitor. Format: ADME. The settings on record: 0.5 h.

In the case of `CC(=O)O[C@H]1[C@H]2O[C@]23[C@@H]2CC[C@@H]4C[C@@H](O)CC[C@]4(C)[C@H]2CC[C@]3(C)[C@H]1c1ccc(=O)oc1` [CINOBUFAGIN], the Drug metabolism result (in the data set with Liver microsome [1]; in the data set with Liver microsome [3]; in data set [7]; in the data set on Liver microsome [10]) was “metabolite_detected” throughout. In addition, the Vmax/Km amounted to 595 µL/mg/min in the data set with Liver [2], 47.2 µL/mg/min in the data set with Liver microsome [8] and 644.6 µL/mg/min in the data set with Liver [9]. For the same compound, the Vmax (usually the top rate of the reaction or transport when substrate is in excess) is 1.84 nmol/min/mg in data set [4] and 6.51 nmol/min/mg in data set [5]. Moreover, the Km (commonly the substrate concentration at which the rate is half of its maximum) in data set [6] is 10.1 µM.
